In ChEMBL document CHEMBL1156833, “The discovery of MK-0674, an orally bioavailable cathepsin K inhibitor” (Bioorg Med Chem Lett, 2010):
pIC50: −log10 of the molar value.

Legend:
[1] = Oral bioavailability in rat; format: ADME, organism-based; details: in vivo
In short: (§1)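 Pharmacokinetics in rats, rabbits and rhesus monkeys after oral dosing in 1% methocel vehicle. Half-life and oral bioavailability were derived from the plasma profiles.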

[2] = target: Cathepsin K (Homo sapiens, UniProt P43235); test: Inhibition of humanized rabbit cathepsin K
[3] = Decrease in bone resorption assessed as corrected bone resorption measured as ratio of bone resorption IC50 x humanized rabbit cathepsin K IC50 to rabbit cathepsin K IC50 equation; format: functional, tissue-based, Bone element
[4] = species on record: Homo sapiens; test: Selectivity ratio of IC50 for human cathepsin B to IC50 for humanized rabbit cathepsin K
[5] = species on record: Homo sapiens; test: Selectivity ratio of IC50 for human cathepsin F to IC50 for humanized rabbit cathepsin K
[6] = species on record: Homo sapiens; test: Selectivity ratio of IC50 for human cathepsin S to IC50 for humanized rabbit cathepsin K
[7] = species on record: Homo sapiens; test: Selectivity ratio of IC50 for human cathepsin L to IC50 for humanized rabbit cathepsin K
[8] = Oral bioavailability in squirrel monkey; format: ADME, organism-based; details: saimiri, in vivo
[9] = Half life in po dosed rat; format: ADME, organism-based; details: in vivo; in short: as §1
[10] = tested on: Rattus norvegicus; test: Metabolic stability in rat assessed as conversion to (S)-N-(1-cyanocyclopropyl)-2-((S)-1-(4'-((R)-2,2-difluoro-1-hydroxyethyl)biphenyl-4-yl)-2,2,2-trifluoroethylamino)-4-fluoro-4-methylpentanamide at 25 mg/kg, po; format: ADME, organism-based; design: dose 25 mg/kg, route oral; details: in vivo
[11] = tested on: Rattus norvegicus; test: Metabolic stability in rat at 25 mg/kg, po and 5 mg/kg, iv up to 24 hrs; format: ADME, organism-based; details: in vivo
[12] = tested on: Rattus norvegicus; test: Metabolic stability in rat at 25 mg/kg, po after up to 24 hrs; format: ADME, organism-based; design: dose 25 mg/kg, route oral; details: in vivo
[13] = tested on: Canis familiaris; test: Metabolic stability in dog at 25 mg/kg, po and 5 mg/kg, iv up to 24 hrs; format: ADME, organism-based, Canis lupus familiaris; details: in vivo
[14] = Oral bioavailability in rhesus monkey; format: ADME, organism-based, Macaca mulatta; details: in vivo; in short: as §1
[15] = Half life in po dosed rhesus monkey; format: ADME, organism-based, Macaca mulatta; details: in vivo; in short: as §1
[16] = Metabolic stability in rabbit hepatocytes assessed as compound remaining; format: ADME, cell-based, Oryctolagus cuniculus, Hepatocyte
[17] = Metabolic stability in rhesus monkey hepatocytes assessed as compound remaining; format: ADME, cell-based, Macaca mulatta, Hepatocyte
[18] = Half life in po dosed rabbit; format: ADME, organism-based, Oryctolagus cuniculus; details: in vivo; in short: as §1
[19] = tested on: Hepatocyte; test: Metabolic stability in rat hepatocytes assessed as compound remaining; format: ADME, cell-based
[20] = Oral bioavailability in rabbit; format: ADME, organism-based, Oryctolagus cuniculus; details: in vivo; in short: as §1
[21] = tested on: Rattus norvegicus; test: Metabolic stability in rat assessed as formation ratio of (S)-N-(1-cyanocyclopropyl)-2-((S)-1-(4'-((R)-2,2-difluoro-1-hydroxyethyl)biphenyl-4-yl)-2,2,2-trifluoroethylamino)-4-fluoro-4-methylpentanamide to (S)-N-(1-cyanocyclopropyl)-2-((S)-1-(4'-((S)-2,2-difluoro-1-hydroxyethyl)biphenyl-4-yl)-2,2,2-trifluoroethylamino)-4-fluoro-4-methylpentanamide at 25 mg/kg, po and 5 mg/kg, iv; format: ADME, organism-based; details: in vivo
[22] = tested on: Hepatocyte; test: Metabolic stability in human hepatocytes assessed as formation ratio of (S)-N-(1-cyanocyclopropyl)-2-((S)-1-(4'-((R)-2,2-difluoro-1-hydroxyethyl)biphenyl-4-yl)-2,2,2-trifluoroethylamino)-4-fluoro-4-methylpentanamide to (S)-N-(1-cyanocyclopropyl)-2-((S)-1-(4'-((S)-2,2-difluoro-1-hydroxyethyl)biphenyl-4-yl)-2,2,2-trifluoroethylamino)-4-fluoro-4-methylpentanamide; format: ADME, cell-based
[23] = tested on: Canis familiaris; test: Metabolic stability in dog assessed as formation ratio of (S)-N-(1-cyanocyclopropyl)-2-((S)-1-(4'-((R)-2,2-difluoro-1-hydroxyethyl)biphenyl-4-yl)-2,2,2-trifluoroethylamino)-4-fluoro-4-methylpentanamide to (S)-N-(1-cyanocyclopropyl)-2-((S)-1-(4'-((S)-2,2-difluoro-1-hydroxyethyl)biphenyl-4-yl)-2,2,2-trifluoroethylamino)-4-fluoro-4-methylpentanamide at 25 mg/kg, po and 5 mg/kg, iv; format: ADME, organism-based, Canis lupus familiaris; details: in vivo
[24] = tested on: Hepatocyte; test: Metabolic stability in rat hepatocytes assessed as formation ratio of (S)-N-(1-cyanocyclopropyl)-2-((S)-1-(4'-((R)-2,2-difluoro-1-hydroxyethyl)biphenyl-4-yl)-2,2,2-trifluoroethylamino)-4-fluoro-4-methylpentanamide to (S)-N-(1-cyanocyclopropyl)-2-((S)-1-(4'-((S)-2,2-difluoro-1-hydroxyethyl)biphenyl-4-yl)-2,2,2-trifluoroethylamino)-4-fluoro-4-methylpentanamide; format: ADME, cell-based
[25] = Metabolic stability in dog hepatocytes assessed as formation ratio of (S)-N-(1-cyanocyclopropyl)-2-((S)-1-(4'-((R)-2,2-difluoro-1-hydroxyethyl)biphenyl-4-yl)-2,2,2-trifluoroethylamino)-4-fluoro-4-methylpentanamide to (S)-N-(1-cyanocyclopropyl)-2-((S)-1-(4'-((S)-2,2-difluoro-1-hydroxyethyl)biphenyl-4-yl)-2,2,2-trifluoroethylamino)-4-fluoro-4-methylpentanamide; format: ADME, cell-based, Canis lupus familiaris, Hepatocyte
[26] = Metabolic stability in rabbit hepatocytes assessed as formation ratio of (S)-N-(1-cyanocyclopropyl)-2-((S)-1-(4'-((R)-2,2-difluoro-1-hydroxyethyl)biphenyl-4-yl)-2,2,2-trifluoroethylamino)-4-fluoro-4-methylpentanamide to (S)-N-(1-cyanocyclopropyl)-2-((S)-1-(4'-((S)-2,2-difluoro-1-hydroxyethyl)biphenyl-4-yl)-2,2,2-trifluoroethylamino)-4-fluoro-4-methylpentanamide; format: ADME, cell-based, Oryctolagus cuniculus, Hepatocyte

Structure (SMILES)	bioavailability [1]	pIC50 [2]	pIC50 [3]	Ratio IC50 [4]	Ratio IC50 [5]	Ratio IC50 [6]	Ratio IC50 [7]	further results
Cc1csc(-c2ccc([C@H](N[C@@H](CC(C)(C)F)C(=O)NC3(C#N)CC3)C(F)(F)F)cc2)n1	10%	9.52	7.85	4040	1980	777	18800	bioavailability [8]: 5%
CC(C)(F)C[C@H](N[C@@H](c1ccc(-c2ccc(C(C)(C)O)cc2)cc1)C(F)(F)F)C(=O)NC1(C#N)CC1	24%	9.70	8.00	2200	2410	715	28900	half-life [9]: < 1 h
[2H][C@](O)(c1ccc(-c2ccc([C@H](N[C@@H](CC(C)(C)F)C(=O)NC3(C#N)CC3)C(F)(F)F)cc2)cc1)C(F)F	–	–	–	–	–	–	–	Stability [10]: Unstable; Stability [11]: Stable; Stability [12]: Stable; Stability [13]: Stable
CC(C)(F)C[C@H](N[C@@H](c1ccc(-c2ccc3ncccc3c2)cc1)C(F)(F)F)C(=O)NC1(C#N)CC1	–	9.40	8.10	3000	–	44	6020	–
CC(C)(F)C[C@H](N[C@@H](c1ccc(-c2ccc([C@@H](O)C(F)F)cc2)cc1)C(F)(F)F)C(=O)NC1(C#N)CC1	122%	9.40	8.00	1160	1460	243	11900	bioavailability [14]: 64%; half-life [15]: 11 h; Stability [16]: 93%; Stability [17]: 93%; half-life [18]: 14 h; Stability [19]: 95%; bioavailability [20]: 70%; half-life [9]: 7 h
CC(C)(F)C[C@H](N[C@@H](c1ccc(-c2ccc(S(C)(=O)=O)cc2)cc1)C(F)(F)F)C(=O)NC1(C#N)CC1 [ODANACATIB]	–	9.70	8.30	5170	3230	300	15000	–
C[C@H](C(N)=O)c1ccc(-c2ccc([C@H](N[C@@H](CC(C)(C)F)C(=O)NC3(C#N)CC3)C(F)(F)F)cc2)cc1	–	9.70	7.46	1440	3590	693	21300	–
CC(C)(F)C[C@H](N[C@@H](c1ccc(-c2ccc(C3(O)CC3)cc2)cc1)C(F)(F)F)C(=O)NC1(C#N)CC1	–	9.70	7.89	1420	1150	106	11000	–
CC(C)(F)C[C@H](N[C@@H](c1ccc(-c2ccc(C3(C(N)=O)CC3)cn2)cc1)C(F)(F)F)C(=O)NC1(C#N)CC1	–	9.30	7.46	3920	3440	849	3700	–
CC(C)(F)C[C@H](N[C@@H](c1ccc(-c2ccc(S(C)(=O)=O)nc2)cc1)C(F)(F)F)C(=O)NC1(C#N)CC1	–	8.59	8.10	725	–	28	1300	–
[2H][C@@](O)(c1ccc(-c2ccc([C@H](N[C@@H](CC(C)(C)F)C(=O)NC3(C#N)CC3)C(F)(F)F)cc2)cc1)C(F)F	–	–	–	–	–	–	–	Stability [10]: Unstable; Stability [11]: Stable; Stability [12]: Stable; Stability [13]: Stable
CC(C)(F)C[C@H](N[C@@H](c1ccc(-c2ccc(C3(C(N)=O)CC3)cc2)cc1)C(F)(F)F)C(=O)NC1(C#N)CC1	8%	9.70	7.92	1560	2380	766	11100	bioavailability [8]: 5%
CC(C)(F)C[C@H](N[C@@H](c1ccc(-c2ccc([C@H](O)C(F)F)cc2)cc1)C(F)(F)F)C(=O)NC1(C#N)CC1	86%	9.40	8.15	1470	1600	197	14100	bioavailability [14]: 139%; half-life [15]: 6 h; Stability [16]: 70%; Stability [17]: 88%; half-life [18]: 8 h; Stability [19]: 94%; bioavailability [20]: 132%; half-life [9]: 10 h
CC(C)(F)C[C@H](N[C@@H](c1ccc(-c2ccc(C3(O)CC3)cn2)cc1)C(F)(F)F)C(=O)NC1(C#N)CC1	7%	9.52	–	3640	2760	210	18000	–
CC(C)(F)C[C@H](N[C@@H](c1ccc(-c2ccc(C(=O)C(F)F)cc2)cc1)C(F)(F)F)C(=O)NC1(C#N)CC1	–	–	–	–	–	–	–	Ratio [21]: > 10; Ratio [22]: > 200; Ratio [23]: 5; Stability [11]: Stable; Ratio [24]: 24; Ratio [25]: 5; Ratio [26]: 48; Stability [12]: Stable; Stability [13]: Stable
